GPR7 antagonist – blocks human GPR7 receptor signaling. P48145. GPR7-expressing cells, fluorescence antagonist assay. inhibition, % at 4.4 µM. 1.1% of 290,000 active. AID 1861; in the data active = inhibition above about 16%, passing the limit was not always enough;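 note: cells stimulated with the agonist NPW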
Target sequence (P48145 whole entry, looked up): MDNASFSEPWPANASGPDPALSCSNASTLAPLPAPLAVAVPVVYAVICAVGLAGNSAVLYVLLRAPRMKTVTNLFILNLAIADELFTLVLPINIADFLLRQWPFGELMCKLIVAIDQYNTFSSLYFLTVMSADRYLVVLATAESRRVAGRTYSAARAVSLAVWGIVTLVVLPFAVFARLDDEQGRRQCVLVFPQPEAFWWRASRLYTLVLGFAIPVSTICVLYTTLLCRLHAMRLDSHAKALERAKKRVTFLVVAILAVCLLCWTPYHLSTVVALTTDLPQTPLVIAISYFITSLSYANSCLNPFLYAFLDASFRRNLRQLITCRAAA
CHO parental Ca – signal in parental CHO cells, OX1R antagonist counter-screen; parental CHO-K1, ATP-induced calcium, Fluo-8 fluorescence; inhibition, % at 5.6 µM; 0.63% of 330,000 active;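 active = inhibition above that plate's mean sample inhibition plus 3 SD, cut at about 26% in these data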
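test system = CHO parental line | reagent = ATP stimulus | measured by = intracellular calcium via Fluo-8 no-wash fluorescent dye | control set = ATP and no-ATP DMSO wells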
OX1R antag-1 – antagonists of human orexin 1 receptor | CHO/OX1R cells, Fluo-8 calcium fluorescence, orexin A | inhibition, % at 5 µM | 0.43% of 330,000 active;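 active = inhibition above its plate's threshold, mean inhibition of all tested compounds on the plate plus 3 SD, cut at about 37% in these data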
OX1R antag-2 – antagonists of human orexin 1 receptor (OX1R) | 1.8% of 330,000 active | inhibition, % at 6.6 µM | O43613 | OX1R-expressing cells, FRET antagonist read-out; in the data active = inhibition mostly above about 38%, no sharp cut-off; inactive = mostly below about 40%
GalR3 antag – human GalR3 antagonism; AID 651719; O60755; inhibition, % at 3 µM; HEK293 GalR3-CNG cAMP membrane potential fluorescence; galR3 body fused to GalR1 C-terminus; 0.44% of 360,000 active;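 active = inhibition above the screen-wide average plus 3 SD, cut at about 13% in these data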;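 note: forskolin and galanin both at EC90 stimulate the cells; cAMP rise reported by CNG channel membrane potential dye signal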
Numbers stand for hits; n = inactive; x = no result shown. Sampled rows, rich in hits. Any-hit rate of the full collection: about 3.1%.

SMILES	GPR7 antagonist	CHO parental Ca	OX1R antag-1	OX1R antag-2	GalR3 antag
Cc1noc(C)c1COc1cccc(C(=O)Oc2ccc3c(c2)OCO3)c1	18.1	n	n	n	n
COC(=O)[C@]12C[C@H](CC(=O)NCc3ccc(OC)c(OC)c3)C(=O)N(CCC3=CCCCC3)C1=C[C@H](C(C)(C)C)O[C@@H]2C	x	x	x	x	n
S=c1[nH]nc(-c2cc(-c3ccccc3)n[nH]2)n1/N=C/c1ccccc1	n	n	n	n	n
Cc1cc(F)ccc1-c1cc(C(=O)N2CCN(c3ccncc3)CC2)[nH]n1	x	x	x	x	n
CSCCC(C(=O)NCc1ccccc1)n1c(-c2ccc3c(c2)CCO3)nc2ccccc21 (centres undefined)	x	x	x	x	n
CN1CCN(C2CN(Cc3cn(Cc4ccc(F)cc4)nn3)S(=O)(=O)C2)CC1 (centres undefined)	x	x	x	x	n
COc1ccc2cc(/C=C3\SC(=S)NC3=O)c(N3CCOCC3)nc2c1	n	n	n	74	n
Cc1cc(-c2ccc(S(=O)(=O)N(C)Cc3ccccc3)cc2)on1	n	38	n	n	n
CCN1/C(=C/C=C/c2oc3ccc(-c4ccccc4)cc3[n+]2CC)Oc2ccc(-c3ccccc3)cc21	98	101	105	n	n
O=C(NCc1ccccc1)[C@@H]1CCCN1C(=O)[C@H]1CCCN1C(=O)c1ccc(F)cc1F	x	x	x	x	n
Cc1ccc(S(=O)(=O)Nc2ccc3nc(N)sc3c2)cc1	n	33.8	n	n	n
O=C(Nc1ccc(Cl)c(Cl)c1)c1ccc(Cl)c(Cl)c1	n	58.9	39.8	91.7	n
CS(=O)(=O)c1ccc(NCCc2ccccn2)c([N+](=O)[O-])c1	n	n	n	52	n
COc1ccc(O)c(CNn2c(-c3ccc(Br)cc3)nc3ccccc3c2=O)c1	n	n	n	44.1	n
CC1=C(C)C(=O)N(CCC(=O)O)C1=O	n	n	n	n	n
O=C(OCCNc1nc(-c2ccccc2)nc2ccccc12)c1ccncc1	n	n	n	57	n
COc1ccc(C)cc1-n1nnnc1SCc1nc(N)nc(N(C)C)n1	x	x	x	x	n
Cc1cccc(OCC(=O)NNC(=O)c2cc3ccccc3oc2=O)c1	n	n	n	73	n
FC(F)C(F)(F)C(F)(F)C(F)(F)c1cc(-c2ccccc2)n[nH]1	n	87	53	42	n
COc1ccc(CCNC(=O)c2ccc3c(c2)N(Cc2ccc(F)cc2)CCS3)c(OC)c1	n	n	n	46	n
COc1ccc(Cl)cc1NC(=O)COC(=O)/C=C/c1c(C)nn(C2CCS(=O)(=O)C2)c1Cl (centres undefined)	n	43.5	n	n	n
O=C(Nc1c[nH]c(=O)[nH]c1=O)c1cc([N+](=O)[O-])cc([N+](=O)[O-])c1	n	n	n	69	n
CCN(C(=O)CCc1cn(CC)c2ccccc12)c1ccc(Oc2cccnc2)cc1	x	x	x	x	n
CC(C)C(=O)Nc1ccc2nn(-c3ccccc3)nc2c1	n	n	n	63.1	n
Cc1ccc(S(=O)(=O)N2CCCCC2)cc1NCC(=O)Nc1ccc(Br)cc1F	x	x	x	x	n
SMILES	GPR7 antagonist	CHO parental Ca	OX1R antag-1	OX1R antag-2	GalR3 antag
Cc1cc(/C=C2\C(=N)N3N=C(c4ccco4)SC3=NC2=O)c(C)n1Cc1ccccc1	n	41	104	n	n
CC1CCN(c2cc(N3CCOCC3)c(F)cc2[N+](=O)[O-])CC1	n	n	n	n	n
C[C@@H](C(=O)Nc1ccc2ccccc2c1)[C@H]1C[C@]1(C)[C@H](NC(=O)c1cnccn1)c1ccccc1	n	n	n	69.4	n
O=C1c2cccc(O)c2C(=O)c2c(O)cc(CO)cc21	x	n	n	48	x
O=S(=O)(c1ccc(Oc2ccc(S(=O)(=O)N(CCO)CCO)cc2)cc1)N(CCO)CCO	n	n	n	n	n
COc1ccc(C(=O)N(C)[C@H]2C[C@H]3c4[nH]c5ccccc5c4CCN3C(=O)[C@H]2CO)cc1	x	x	x	x	n
COC(=O)Cn1cnc2c(NC(=O)c3ccccc3)ncnc21	x	x	x	x	n
c1cncc(CNc2ncnc3sccc23)c1	n	n	n	n	n
Cc1ccc(NC(=O)CSc2nnc(C)c(=O)n2N)cc1Cl	n	n	n	n	n
COC(=O)[C@]12C[C@H](CC(=O)N3CCSCC3)C(=O)N(CCC3=CCCCC3)C1=C[C@H](C(C)(C)C)O[C@@H]2C	x	x	x	x	n
OC(CNCCc1ccc(C(F)(F)F)cc1)COC(c1ccccc1)c1ccccc1 (centres undefined)	n	89	49	n	n

Screening results deposited in PubChem by The Scripps Research Institute Molecular Screening Center.
